# Measurements taken from ChEMBL document CHEMBL1137547, “Synthesis and antifungal activities of novel 2-aminotetralin derivatives” (2007).
# Key:
# Type in all cases: functional
# Aspergillus fumigatus = assay: Antifungal activity against Aspergillus fumigatus
# Procedure, shortened: (§1)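 NCCLS broth serial dilution in RPMI 1640 buffered with 0.165 M MOPS. Compounds were dissolved in DMSO and serially diluted in medium. Strains came from ATCC or clinical isolates. The growth MIC for filamentous fungi was read at 7 d, taken as the lowest concentration giving ≥80% turbidity inhibition versus the growth control.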
# Cryptococcus neoformans = assay: Antifungal activity against Cryptococcus neoformans after 72 hrs
# Procedure, shortened: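 Cryptococcus neoformans was tested by NCCLS serial dilution in MOPS-buffered (0.165 M) RPMI 1640 at 35 °C. Compounds were dissolved in DMSO and diluted in medium. The MIC was read at 72 h as the lowest concentration giving turbidity inhibition of ≥80% relative to the growth control.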
# Candida albicans = assay: Antifungal activity against Candida albicans after 24 hrs
# Procedure, shortened: (§2)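 Candida yeasts were tested by NCCLS microdilution in RPMI 1640 buffered with 0.165 M MOPS and incubated at 35 °C. Compounds were dissolved in DMSO and serially diluted in medium. Isolates came from ATCC or the clinic. The MIC was read at 24 h as the lowest concentration achieving ≥80% growth inhibition versus the control.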
# Trichophyton rubrum = assay: Antifungal activity against Trichophyton rubrum
# Procedure, shortened: (§3)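 Dermatophytes were tested by NCCLS serial dilution in RPMI 1640 with 0.165 M MOPS and incubated at 28 °C. Compounds were dissolved in DMSO and diluted in medium. Strains came from ATCC or clinical isolates. The MIC was read at 7 d as the lowest concentration reducing turbidity by ≥80% relative to the drug-free control.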
# Microsporum = assay: Antifungal activity against Microsporum gypseum; procedure, shortened: as §3
# Candida parapsilosis = assay: Antifungal activity against Candida parapsilosis after 24 hrs; details: Lodderomyces parapsilosis; procedure, shortened: as §2
# Fonsecaea compacta = assay: Antifungal activity against Fonsecaea compacta; procedure, shortened: as §1
SMILES,MIC (Aspergillus fumigatus),MIC (Cryptococcus neoformans),MIC (Candida albicans),MIC (Trichophyton rubrum),MIC (Microsporum),MIC (Candida parapsilosis),MIC (Fonsecaea compacta)
CCCCCCCCCCN1CCc2cc(O)c(O)cc2C1,16 µM,1 µM,> 64 µM,1 µM,> 64 µM,0.5 µM,16 µM
Oc1ccc2c(c1)CC(Nc1ccc(Cl)cc1)CC2 (stereo not drawn),64 µM,16 µM,> 64 µM,2 µM,4 µM,32 µM,32 µM
Oc1cccc2c1CC(Nc1ccc(Cl)cc1)CC2 (stereo not drawn),> 64 µM,32 µM,16 µM,8 µM,8 µM,32 µM,64 µM
CCCCNC1CCc2cccc(O)c2C1 (stereo not drawn),> 64 µM,> 64 µM,> 64 µM,> 64 µM,64 µM,> 64 µM,> 64 µM
CCCCCCCCNC1CCc2cccc(OC)c2C1 (stereo not drawn),32 µM,16 µM,16 µM,4 µM,8 µM,32 µM,8 µM
NC1CCc2c(O)cccc2C1 (stereo not drawn),> 64 µM,> 64 µM,> 64 µM,> 64 µM,> 64 µM,> 64 µM,32 µM
NC1CCc2cc(O)ccc2C1 (stereo not drawn),> 64 µM,> 64 µM,> 64 µM,> 64 µM,> 64 µM,> 64 µM,32 µM
NC1CCc2ccc(O)cc2C1 (stereo not drawn),> 64 µM,> 64 µM,> 64 µM,> 64 µM,> 64 µM,> 64 µM,32 µM
CCCCCCCCNC1CCc2cccc(O)c2C1 (stereo not drawn),,8 µM,2 µM,8 µM,4 µM,8 µM,4 µM
COc1ccc2c(c1)CCC(N)C2 (stereo not drawn),> 64 µM,> 64 µM,> 64 µM,64 µM,> 64 µM,> 64 µM,> 64 µM
CCCCCCCCNC1CCc2c(O)cccc2C1 (stereo not drawn),> 64 µM,32 µM,8 µM,4 µM,8 µM,64 µM,8 µM
CCCCCCCCCNC1CCc2ccc(OC)cc2C1 (stereo not drawn),16 µM,4 µM,0.25 µM,0.0625 µM,4 µM,4 µM,2 µM
CCCCCCCCCNC1CCc2cccc(OC)c2C1 (stereo not drawn),16 µM,4 µM,0.5 µM,2 µM,64 µM,1 µM,2 µM
CCCCCCCCCNC1CCc2c(O)cccc2C1 (stereo not drawn),64 µM,8 µM,1 µM,4 µM,8 µM,32 µM,4 µM
CCCCCCCCCNC1CCc2cccc(O)c2C1 (stereo not drawn),16 µM,8 µM,1 µM,4 µM,4 µM,8 µM,4 µM
CCCCCCCCCCNC1CCc2cc(OC)ccc2C1 (stereo not drawn),> 64 µM,16 µM,0.25 µM,1 µM,4 µM,8 µM,8 µM
CCCCCCCCCCNC1CCc2ccc(O)cc2C1 (stereo not drawn),32 µM,1 µM,1 µM,0.25 µM,4 µM,4 µM,2 µM
CCCCCCCCCCCCNC1CCc2c(cccc2OC)C1 (stereo not drawn),> 64 µM,8 µM,8 µM,0.5 µM,16 µM,16 µM,8 µM
NC1CCc2cccc(O)c2C1 (stereo not drawn),> 64 µM,> 64 µM,> 64 µM,> 64 µM,> 64 µM,> 64 µM,32 µM
CCCCNC1CCc2c(cccc2OC)C1 (stereo not drawn),> 64 µM,> 64 µM,> 64 µM,64 µM,> 64 µM,> 64 µM,> 64 µM
CCCCNC1CCc2ccc(OC)cc2C1 (stereo not drawn),> 64 µM,> 64 µM,64 µM,4 µM,64 µM,64 µM,4 µM
CCCCCCCCCCCCNC1CCc2ccc(OC)cc2C1 (stereo not drawn),16 µM,1 µM,2 µM,2 µM,2 µM,1 µM,8 µM
